# T1: Uch37 (Homo sapiens, UniProt Q9Y5K5)
# T1 sequence (Q9Y5K5 1-329): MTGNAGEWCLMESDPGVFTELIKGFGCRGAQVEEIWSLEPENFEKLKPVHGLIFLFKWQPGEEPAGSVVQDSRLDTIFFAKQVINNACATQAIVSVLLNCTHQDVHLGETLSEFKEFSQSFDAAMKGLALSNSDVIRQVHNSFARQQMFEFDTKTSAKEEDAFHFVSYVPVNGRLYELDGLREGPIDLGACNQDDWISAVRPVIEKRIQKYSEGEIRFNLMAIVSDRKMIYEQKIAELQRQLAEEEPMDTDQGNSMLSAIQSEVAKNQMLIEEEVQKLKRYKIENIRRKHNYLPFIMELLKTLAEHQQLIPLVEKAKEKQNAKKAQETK
# B1: Rpn13Q337A/Q338A: Rpn13 double mutant defective in Uch37 activation, FLAG-tagged, expressed from plasmid (protein, UniProt Q16186 2-407, looked up, variant Q337A Q338A)
# Proteasomal ubiquitin …: TTSGALFPSLVPGSRGASNKYLVEFRAGKMSLKGTTVTPDKRKGLVYIQQTDDSLIHFCWKDRTSGNVEDDLIIFPDDCEFKRVPQCPSGRVYVLKFKAGSKRLFFWMQEPKTDQDEEHCRKVNEYLNNPPMPGALGASGSSGHELSALGGEGGLQSLLGNMSHSQLMQLIGPAGLGGLGGLGALTGPGLASLLGSSGPPGSSSSSSSRSQSAAVTPSSTTSSTRATPAPSAPAAASATSPSPAPSSGNGASTAASPTQPIQLSDLQSILATMNVPAGPAGGQQVDLASVLTPEIMAPILANADVQERLLPYLPSGESLPQTADEIQNTLTSPQFAAALGMFSAALASGQLGPLMCQFGLPAEAVEAANKGDVEAFAKAMQNNAKPEQKEGDTKDKKDEEEDMSLD
# modifications: FLAG tag
# Assays:
# Uch37 = biological target: T1, Uch37; details: ref VanderLinden et al., 2015; cited from earlier work
# SK-MEL-5 cells = assay type: cell-based, Homo sapiens; details: endogenous Rpn13 depleted by UTR siRNA; Fig. 6E
# Outline: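 SK-MEL-5 endogenous Rpn13 was depleted with UTR-targeting siRNA (50 nM) for 24 h. Cells at 70–80% confluency were then transfected with 2 μg wild-type or Q337A/Q338A FLAG-Rpn13 plasmid (Omnifect) per 6-well. Test compound was given at graded concentrations for 24 h. CellTiter-Glo 2.0 luminescence was normalized to vehicle, in technical triplicate and biological duplicate, with SD reported.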
# Rpn13-Uch37 interaction = details: ref VanderLinden et al., 2015; cited from earlier work
molecule,measurement,setting,value
B1,stimulation of Uch37 relative to wild-type Rpn13,Uch37,about 30%
same,viability upon expression of Rpn13 double mutant,SK-MEL-5 cells,no significant effect on viability
same,effect of mutations on physical interaction with Uch37,Rpn13-Uch37 interaction,the mutations do not affect the physical interaction of the two proteins

# Source: paper PMC7680388 (Cell chemical biology, 2020)
